A short description of series [1]: Drug metabolism in rat microsomes assessed as drug turnover at 20 uM measured after 30 mins by LCMS analysis. As to conditions: read-out: Drug metabolism. The series is classed as ADME, Microsome. In short, it runs like this:
(§1)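 High-throughput microsomal stability: compound at 20 uM incubated with mouse, rat, dog or human liver microsomes at 37 °C; percent parent remaining measured after 30 min and reported as % turnover.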

Series [2] can be described thus: Drug metabolism in mouse microsomes assessed as drug turnover at 20 uM measured after 30 mins by LCMS analysis. The series is classed as ADME, Microsome. Particulars: read-out: Drug metabolism. In short, it runs like this:
as §1

The target in series [3] is T1, Probable G-protein coupled receptor 142 (Homo sapiens) (UniProt Q7Z601).
T1 sequence (whole entry): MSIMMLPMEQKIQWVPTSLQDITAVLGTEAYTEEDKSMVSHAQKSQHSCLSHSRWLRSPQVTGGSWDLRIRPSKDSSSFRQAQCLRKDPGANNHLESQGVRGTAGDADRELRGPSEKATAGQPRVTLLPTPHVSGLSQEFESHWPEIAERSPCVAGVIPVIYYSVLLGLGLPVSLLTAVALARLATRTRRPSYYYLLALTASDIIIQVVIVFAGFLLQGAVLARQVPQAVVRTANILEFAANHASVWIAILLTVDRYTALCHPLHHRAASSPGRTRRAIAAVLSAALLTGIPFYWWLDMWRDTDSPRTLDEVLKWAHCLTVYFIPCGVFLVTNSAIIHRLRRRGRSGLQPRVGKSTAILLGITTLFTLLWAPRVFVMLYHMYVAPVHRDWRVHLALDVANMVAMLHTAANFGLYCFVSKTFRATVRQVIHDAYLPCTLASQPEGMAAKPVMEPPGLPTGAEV
Nature of the series: Agonist activity at human GPR142 receptor expressed in HEK293 cells assessed as accumulation of inositol phosphate at 30 uM to 1 nM incubated for 1 hr followed by IP1-d2 addition by HTRF assay relative to control. Type of series: functional, cell-based. Summed up: (§2)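 HEK293 cells stably expressing human GPR142 (DMEM, 10% FBS, 800 ug/mL G418, 37 °C, 5% CO2), seeded 5000 cells/well and left 18 h to attach. Compounds added at 30 uM to 1 nM, 1 h incubation in HBSS (+Ca, +Mg), 0.1% BSA, 50 mM LiCl, 20 mM HEPES pH 7.2. IP-1 HTRF read-out: IP1-d2 then cryptate, 1 h at 25 °C, 665/620 nm ratio converted via IP-1 standard curve; EC50 by 4-parameter logistic fit.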
For orientation: Time-resolved FRET reads energy transfer from a long-lived donor to a nearby acceptor.

A short description of series [4]: Drug metabolism in human microsomes assessed as drug turnover at 20 uM measured after 30 mins by LCMS analysis. Type of series: ADME, Microsome. As to conditions: read-out: Drug metabolism. Summed up: as §1
Series [5] is described as follows: Drug metabolism in dog microsomes assessed as drug turnover at 20 uM measured after 30 mins by LCMS analysis. The series is classed as ADME, Canis lupus familiaris, Microsome. Particulars: read-out: Drug metabolism. In short, it runs like this: as §1
For series [6], the target named is T2, Probable G-protein coupled receptor 142 (Homo sapiens, UniProt Q7Z601).
T2 sequence (Q7Z601 whole entry): T1 sequence (whole entry)
Nature of the series: Agonist activity at human GPR142 receptor expressed in HEK293 cells assessed as accumulation of inositol phosphate incubated for 1 hr followed by IP1-d2 addition by HTRF assay. The series is classed as functional, cell-based. Summed up:
as §2

Here are results for 22 compounds from ChEMBL document CHEMBL4627259, “Discovery of LY3325656: A GPR142 agonist suitable for clinical testing in human” (Bioorg Med Chem Lett, 2020).

One may read the Emax as the maximal effect, on the per cent scale that the assay sets. As a reminder, the EC50 is the midpoint of the concentration-response curve.

Regarding `Cc1ncn(CC(F)(F)F)c1NC(=O)[C@H]1CCC[C@@H](N(C)C(=O)c2cccc(OC(F)(F)F)c2)C1`, the metabolised at 0.5 h, 20 µM in series [1] was determined as 56%; in series [2], 86%; in series [4] it was 76%; in series [5] it was 51%. The Emax in series [3] was 114%. Also, the EC50 in series [6] was determined as 110 nM.

As to `CN(C(=O)c1cccc(C(F)(F)F)c1)[C@@H]1CCC[C@H](c2nnc(-c3cnc4n3CCOC4)[nH]2)C1`, the metabolised at 0.5 h, 20 µM in series [1] came to 80%; in series [2] it was 70%; in series [4], 84%; in series [5], 52%. Moreover, in series [3], the Emax amounted to 102%. In series [6], the EC50 turned out to be 32 nM.

Regarding `Cc1ncn(CC#N)c1NC(=O)[C@H]1CCC[C@@H](N(C)C(=O)c2cccc(C(F)(F)F)c2)C1`, the metabolised at 0.5 h, 20 µM is 21% in series [1], 56% in series [2], 26% in series [4] and 6% in series [5]. Further, in series [3], the Emax amounted to 96%. The EC50 in series [6] stood at 93 nM.

For `Cc1ncn(CCN2CCOCC2)c1NC(=O)[C@H]1CCC[C@@H](N(C)C(=O)c2cccc(C(F)(F)F)c2)C1`, the metabolised at 0.5 h, 20 µM in series [1] was determined as 63%; in series [2], 67%; in series [4], 38%; in series [5], 19%. Also, in series [3], the Emax worked out at 97%. Besides, in series [6], the EC50 is 51 nM.

Take `Cc1ncn(CC(F)F)c1-c1nnc([C@H]2CCC[C@@H](N(C)C(=O)c3cccc(C(F)(F)F)c3)C2)[nH]1`: the metabolised at 0.5 h, 20 µM in series [1] is 67%; in series [2] it was 82%; in series [4], 90%; in series [5] it was 83%. The Emax in series [3] is 109%. Moreover, in series [6], the EC50 came out at 41 nM.

As to `CN(C(=O)c1cccc(C(F)(F)F)c1)[C@@H]1CCO[C@H](c2nnc(-c3cnc4n3CCOC4)[nH]2)C1`, the metabolised at 0.5 h, 20 µM in series [1] amounted to 28%; in series [2] it was 27%; in series [4], 12%; in series [5], 17%. For the same compound, the Emax in series [3] amounted to 108%. In addition, the EC50 in series [6] came to 102 nM.

For the compound `Cc1ncn(C)c1-c1nnc([C@H]2CCC[C@@H](N(C)C(=O)c3cccc(C(F)(F)F)c3)C2)[nH]1`, the metabolised at 0.5 h, 20 µM in series [1] came to 43%; in series [2], 64%; in series [4], 67%; in series [5] it was 46%. Also, in series [3], the Emax turned out to be 117%. Further, the EC50 in series [6] was determined as 11 nM.

With `Cc1ncn(C)c1-c1nnc([C@@H]2C[C@H](N(C)C(=O)c3cccc(OC(F)(F)F)c3)CCO2)[nH]1`, the metabolised at 0.5 h, 20 µM stood at 14% in series [1], 39% in series [2], 10% in series [4] and 16% in series [5].

With `Cc1ncn(CC2CC2)c1-c1nnc([C@@H]2C[C@H](N(C)C(=O)c3cccc(C(F)(F)F)c3)CCO2)[nH]1`, the metabolised at 0.5 h, 20 µM in series [1] came to 64%; in series [2], 83%; in series [4], 69%; in series [5], 63%. Besides, the Emax in series [3] is 123%. Further, the EC50 in series [6] stood at 14 nM.

In the case of `Cc1ncn(C(C)C)c1NC(=O)[C@H]1CCC[C@@H](N(C)C(=O)c2cccc(C(F)(F)F)c2)C1`, the metabolised at 0.5 h, 20 µM in series [1] worked out at 52%; in series [2], 76%; in series [4], 48%; in series [5], 33%. Further, the Emax in series [3] came to 115%. Besides, the EC50 in series [6] stood at 31 nM.

Turning to `Cc1ncn(CC(F)F)c1NC(=O)[C@H]1CCC[C@@H](N(C)C(=O)c2cccc(C(F)(F)F)c2)C1`, the metabolised at 0.5 h, 20 µM in series [1] came out at 59%; in series [2], 64%; in series [4], 58%; in series [5], 38%. Besides, in series [3], the Emax amounted to 105%. The EC50 in series [6] was 63 nM.

On to `Cc1ncn(CC2CN(C)C2)c1NC(=O)[C@H]1CCC[C@@H](N(C)C(=O)c2cccc(C(F)(F)F)c2)C1`, for which the metabolised at 0.5 h, 20 µM came to 29% in series [1], 38% in series [2], 20% in series [4] and 24% in series [5]. In addition, the Emax in series [3] turned out to be 103%. Further, the EC50 in series [6] was 147 nM.

On to `Cc1ncn(CC2CC2)c1NC(=O)[C@H]1CCC[C@@H](N(C)C(=O)c2cccc(C(F)(F)F)c2)C1`, for which the metabolised at 0.5 h, 20 µM in series [1] came to 88%; in series [2], 97%; in series [4] it was 72%; in series [5] it was 66%. The Emax in series [3] came to 118%. Also, the EC50 in series [6] stood at 52 nM.

In the case of `CN(C(=O)c1cccc(C(F)(F)F)c1)[C@@H]1CCO[C@H](c2nnc(-c3cnc4n3CCC4)[nH]2)C1`, the metabolised at 0.5 h, 20 µM in series [1] was 16%; in series [2], 39%; in series [4] it was 18%; in series [5], 7%. For the same compound, in series [3], the Emax turned out to be 107%. The EC50 in series [6] stood at 53 nM.

As to `Cc1ncc(-c2nnc([C@H]3CCC[C@@H](N(C)C(=O)c4cccc(C(F)(F)F)c4)C3)[nH]2)n1C`, the metabolised at 0.5 h, 20 µM was 41% in series [1], 53% in series [2], 69% in series [4] and 22% in series [5]. In addition, the Emax in series [3] came out at 98%. Moreover, in series [6], the EC50 came to 46 nM.

For `Cc1nc[nH]c1-c1nnc([C@H]2CCC[C@@H](N(C)C(=O)c3cccc(C(F)(F)F)c3)C2)[nH]1`, the metabolised at 0.5 h, 20 µM was determined as 36% in series [1], 36% in series [2], 13% in series [4] and 9% in series [5]. The Emax in series [3] was 101%. Moreover, in series [6], the EC50 is 76 nM.

For the compound `Cc1ncn(CC(F)(F)F)c1NC(=O)[C@H]1CCC[C@@H](N(C)C(=O)c2cccc(C(F)(F)F)c2)C1`, the metabolised at 0.5 h, 20 µM was 59% in series [1], 67% in series [2], 62% in series [4] and 38% in series [5]. The Emax in series [3] is 114%. In addition, the EC50 in series [6] was found to be 81 nM.

Consider `CN(C(=O)c1cccc(Cl)c1)[C@@H]1CCO[C@H](c2nnc(-c3cnc4ccccn34)[nH]2)C1`, for which the metabolised at 0.5 h, 20 µM in series [1] turned out to be 23%; in series [2], 66%; in series [4], 29%; in series [5], 46%. Also, the Emax in series [3] came to 102%. Further, the EC50 in series [6] amounted to 35 nM.

Turning to `Cc1ncn(C)c1-c1nnc([C@@H]2C[C@H](N(C)C(=O)c3cccc(Cl)c3)CCO2)[nH]1`, the metabolised at 0.5 h, 20 µM was 15% in series [1], 17% in series [2], 7% in series [4] and 16% in series [5].

Regarding `Cc1ncn(CC(F)F)c1NC(=O)[C@H]1CCC[C@@H](N(C)C(=O)c2cccc(Cl)c2)C1`, the metabolised at 0.5 h, 20 µM stood at 79% in series [1], 54% in series [2], 51% in series [4] and 19% in series [5]. Also, in series [3], the Emax worked out at 99%. Besides, in series [6], the EC50 was 104 nM.

On to `Cc1ncn(C)c1NC(=O)[C@H]1CCC[C@@H](N(C)C(=O)c2cccc(OC(F)(F)F)c2)C1`, for which the metabolised at 0.5 h, 20 µM amounted to 37% in series [1], 90% in series [2], 42% in series [4] and 40% in series [5]. Further, the Emax in series [3] came out at 104%. In series [6], the EC50 was 71 nM.

Consider `Cc1ncn(C2CCC2)c1-c1nnc([C@@H]2C[C@H](N(C)C(=O)c3cccc(C(F)(F)F)c3)CCO2)[nH]1`, for which the metabolised at 0.5 h, 20 µM turned out to be 13% in series [1], 46% in series [2], 82% in series [4] and 48% in series [5]. The Emax in series [3] worked out at 121%. Moreover, the concentration giving a half-maximal response (EC50) in series [6] turned out to be 16 nM.
